Assay [1] has as its target T1, Ectonucleotide pyrophosphatase/phosphodiesterase family member 1 (Homo sapiens) (UniProt P22413).
T1 sequence (whole entry): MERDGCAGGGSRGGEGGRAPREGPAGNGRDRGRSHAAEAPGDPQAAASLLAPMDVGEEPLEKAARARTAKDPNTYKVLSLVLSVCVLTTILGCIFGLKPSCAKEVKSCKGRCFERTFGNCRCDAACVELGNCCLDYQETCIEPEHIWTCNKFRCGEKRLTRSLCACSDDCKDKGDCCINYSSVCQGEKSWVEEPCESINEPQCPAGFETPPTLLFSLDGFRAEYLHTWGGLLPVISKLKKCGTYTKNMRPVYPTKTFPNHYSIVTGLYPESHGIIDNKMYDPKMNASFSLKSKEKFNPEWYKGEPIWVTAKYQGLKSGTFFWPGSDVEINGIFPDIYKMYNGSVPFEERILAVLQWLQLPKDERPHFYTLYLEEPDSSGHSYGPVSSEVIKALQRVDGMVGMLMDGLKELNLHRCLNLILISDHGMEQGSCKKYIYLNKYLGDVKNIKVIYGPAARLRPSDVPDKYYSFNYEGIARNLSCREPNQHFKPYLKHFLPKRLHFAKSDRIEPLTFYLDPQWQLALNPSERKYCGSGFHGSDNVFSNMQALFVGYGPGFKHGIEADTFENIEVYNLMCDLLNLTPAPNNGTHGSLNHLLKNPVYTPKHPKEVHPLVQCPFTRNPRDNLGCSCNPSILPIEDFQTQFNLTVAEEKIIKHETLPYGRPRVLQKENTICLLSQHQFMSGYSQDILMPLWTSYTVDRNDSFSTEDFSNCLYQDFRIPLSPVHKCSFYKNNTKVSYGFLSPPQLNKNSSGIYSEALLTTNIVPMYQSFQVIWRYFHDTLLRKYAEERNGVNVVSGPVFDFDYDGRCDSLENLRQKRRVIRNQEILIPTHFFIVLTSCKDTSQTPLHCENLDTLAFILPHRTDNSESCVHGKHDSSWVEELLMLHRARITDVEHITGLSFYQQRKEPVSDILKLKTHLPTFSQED
As to the kind of experiment: Inhibition of NPP1 in human HTB-85 cells assessed as production of p-nitrophenol using pnp-TMP at 100 uM measured after 20 mins by spectrophotometry. The class given is cell-based. The method, boiled down:
(§1)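 Intact osteocarcinoma HTB85 (SaOS-2) cells in 24-well plates, 0.5 mL incubation mixture, analogue and pnp-TMP each at 100 μM. After 20 min an aliquot was read for p-nitrophenol at 410 nm. Substrate alone set as 100%. Mean ± SD of three experiments in triplicate.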

Assay [2] deals with T1, Ectonucleotide pyrophosphatase/phosphodiesterase family member 1 (Homo sapiens). Put plainly: Competitive inhibition of human NPP1 expressed in COS7 cells assessed as production of p-nitrophenol using pnp-TMP as the substrate preincubated at 25 to 100 uM for 3 mins before substrate addition measured after 15 mins by Dixon/Cornish Bowden method. The class given is cell-based. Conditions: COS-7. In a few lines: (§2)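 Crude protein extract from COS-7 cells transiently transfected with human NPP1 (sonicated, debris cleared at 300g), preincubated 3 min at 37 °C with inhibitor (0, 25, 50, 100 μM) in 1 mM CaCl2, 140 mM NaCl, 5 mM KCl, 50 mM Tris pH 8.5. pnp-TMP (25, 50, 100 μM) added; p-nitrophenol read at 410 nm after 15 min. Ki,app and inhibition type from Dixon and Cornish-Bowden plots, three independent experiments.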

Assay [3] has the same target. As to the kind of experiment: Inhibition of human NPP1 expressed in COS7 cells assessed as production of p-nitrophenol using pnp-TMP as the substrate preincubated at 100 uM for 3 mins before substrate addition measured after 15 mins […]. In kind it is cell-based. Conditions: COS-7. In a few lines:
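Crude extracts of COS-7 cells transiently transfected with human NPP1 or NPP3, preincubated 3 min at 37 °C in 1 mM CaCl2, 140 mM NaCl, 5 mM KCl, 50 mM Tris pH 8.5 with analogue at 100 μM. Reaction started with 100 μM pnp-TMP; p-nitrophenol at 410 nm after 15 min. Activity without analogue set as 100%. Mean ± SD of 3−6 experiments in triplicate.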

The target of assay [4] is T2, Ectonucleotide pyrophosphatase/phosphodiesterase family member 1 (Homo sapiens, UniProt P22413).
T2 sequence (P22413 whole entry): T1 sequence (whole entry)
As to the kind of experiment: Mixed type inhibition of human NPP1 expressed in COS7 cells assessed as production of p-nitrophenol using pnp-TMP as the substrate preincubated for 3 mins before substrate addition measured after 15 mins by Dixon/Cornish Bowden method. In kind it is cell-based, COS-7. Conditions: read-out: Ki(app). In a few lines: as §2

The target of assay [5] is T3, Ectonucleotide pyrophosphatase/phosphodiesterase family member 3 (Homo sapiens) (UniProt O14638).
T3 sequence (whole entry): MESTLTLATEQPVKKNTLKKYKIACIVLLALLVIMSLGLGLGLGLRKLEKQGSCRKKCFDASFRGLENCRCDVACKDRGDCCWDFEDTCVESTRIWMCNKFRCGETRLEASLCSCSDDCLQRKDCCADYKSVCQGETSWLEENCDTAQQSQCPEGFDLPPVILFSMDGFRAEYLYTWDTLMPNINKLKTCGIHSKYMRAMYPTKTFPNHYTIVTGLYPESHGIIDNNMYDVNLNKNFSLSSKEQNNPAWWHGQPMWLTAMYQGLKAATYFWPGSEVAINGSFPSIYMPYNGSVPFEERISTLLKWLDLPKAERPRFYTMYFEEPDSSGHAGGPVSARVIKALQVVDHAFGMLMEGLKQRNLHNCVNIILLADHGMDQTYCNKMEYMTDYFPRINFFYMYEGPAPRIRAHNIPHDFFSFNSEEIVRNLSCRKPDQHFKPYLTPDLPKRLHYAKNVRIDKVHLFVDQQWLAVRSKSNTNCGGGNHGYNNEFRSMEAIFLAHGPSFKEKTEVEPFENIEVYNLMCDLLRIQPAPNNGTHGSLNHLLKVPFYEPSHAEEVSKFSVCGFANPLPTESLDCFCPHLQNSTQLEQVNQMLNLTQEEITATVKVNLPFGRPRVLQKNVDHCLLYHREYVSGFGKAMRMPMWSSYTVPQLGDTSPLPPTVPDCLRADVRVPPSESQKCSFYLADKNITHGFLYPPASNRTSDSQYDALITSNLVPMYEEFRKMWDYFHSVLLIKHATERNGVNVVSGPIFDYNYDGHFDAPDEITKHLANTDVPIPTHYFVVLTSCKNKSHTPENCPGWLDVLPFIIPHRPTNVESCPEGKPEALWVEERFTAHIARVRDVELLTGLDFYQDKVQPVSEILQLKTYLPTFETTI
As to the kind of experiment: Inhibition of NPP3 in human HTB-85 cells assessed as production of p-nitrophenol using pnp-TMP at 100 uM measured after 20 mins by spectrophotometry. In kind it is cell-based. The method, boiled down: as §1

In assay [6] the target is T4, Ectonucleoside triphosphate diphosphohydrolase 3 (Homo sapiens) (UniProt O75355).
T4 sequence (whole entry): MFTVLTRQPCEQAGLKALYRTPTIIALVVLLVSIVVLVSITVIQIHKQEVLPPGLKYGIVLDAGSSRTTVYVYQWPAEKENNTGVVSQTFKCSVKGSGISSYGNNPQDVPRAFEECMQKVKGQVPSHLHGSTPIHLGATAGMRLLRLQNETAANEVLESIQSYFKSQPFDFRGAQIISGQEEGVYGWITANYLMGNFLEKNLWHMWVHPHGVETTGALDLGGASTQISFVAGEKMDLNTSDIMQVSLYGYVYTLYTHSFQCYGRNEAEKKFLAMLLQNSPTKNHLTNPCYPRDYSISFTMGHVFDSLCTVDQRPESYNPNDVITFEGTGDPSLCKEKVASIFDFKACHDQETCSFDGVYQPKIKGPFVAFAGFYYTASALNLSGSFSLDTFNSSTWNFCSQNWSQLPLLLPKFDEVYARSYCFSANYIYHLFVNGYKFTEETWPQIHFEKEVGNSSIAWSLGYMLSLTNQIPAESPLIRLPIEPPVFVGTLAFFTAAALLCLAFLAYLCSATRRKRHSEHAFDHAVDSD
As to the kind of experiment: Inhibition of human NTPDase3 assessed as amount of inorganic phosphate released using ATP as the substrate preincubated at 100 uM for 3 mins before substrate addition after 15 mins by malachite green reagent method. In a few lines: (§3)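 Crude extracts of COS-7 cells transiently transfected with human NTPDase1, -2, -3 or -8, preincubated 3 min at 37 °C in Tris-Ringer medium pH 7.4 with analogue (final 100 μM). Started with 100 μM ATP, stopped after 15 min with malachite green; released Pi read at 630 nm. ATP alone set as 100%. Mean ± SD of 3−6 experiments in triplicate.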

In assay [7] the target is T5, Ectonucleoside triphosphate diphosphohydrolase 8 (Homo sapiens) (UniProt Q5MY95).
T5 sequence (whole entry): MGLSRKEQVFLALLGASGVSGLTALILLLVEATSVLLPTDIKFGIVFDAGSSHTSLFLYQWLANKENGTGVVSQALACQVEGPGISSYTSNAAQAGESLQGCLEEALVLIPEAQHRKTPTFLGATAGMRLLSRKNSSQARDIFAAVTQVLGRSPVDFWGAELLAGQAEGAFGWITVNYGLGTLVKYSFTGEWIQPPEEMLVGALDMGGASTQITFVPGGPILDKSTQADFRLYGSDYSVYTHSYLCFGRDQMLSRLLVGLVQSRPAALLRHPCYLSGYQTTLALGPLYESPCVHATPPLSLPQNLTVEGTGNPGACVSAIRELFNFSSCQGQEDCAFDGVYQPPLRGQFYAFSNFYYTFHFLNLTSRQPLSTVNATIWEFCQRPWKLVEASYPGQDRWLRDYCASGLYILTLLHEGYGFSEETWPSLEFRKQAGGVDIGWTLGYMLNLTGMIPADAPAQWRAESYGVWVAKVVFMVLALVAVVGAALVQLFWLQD
As to the kind of experiment: Inhibition of human NTPDase8 assessed as amount of inorganic phosphate released using ATP as the substrate preincubated at 100 uM for 3 mins before substrate addition after 15 mins by malachite green reagent method. In a few lines: as §3

Assay [8] deals with T6, Ectonucleoside triphosphate diphosphohydrolase 1 (Homo sapiens) (UniProt P49961).
T6 sequence (whole entry): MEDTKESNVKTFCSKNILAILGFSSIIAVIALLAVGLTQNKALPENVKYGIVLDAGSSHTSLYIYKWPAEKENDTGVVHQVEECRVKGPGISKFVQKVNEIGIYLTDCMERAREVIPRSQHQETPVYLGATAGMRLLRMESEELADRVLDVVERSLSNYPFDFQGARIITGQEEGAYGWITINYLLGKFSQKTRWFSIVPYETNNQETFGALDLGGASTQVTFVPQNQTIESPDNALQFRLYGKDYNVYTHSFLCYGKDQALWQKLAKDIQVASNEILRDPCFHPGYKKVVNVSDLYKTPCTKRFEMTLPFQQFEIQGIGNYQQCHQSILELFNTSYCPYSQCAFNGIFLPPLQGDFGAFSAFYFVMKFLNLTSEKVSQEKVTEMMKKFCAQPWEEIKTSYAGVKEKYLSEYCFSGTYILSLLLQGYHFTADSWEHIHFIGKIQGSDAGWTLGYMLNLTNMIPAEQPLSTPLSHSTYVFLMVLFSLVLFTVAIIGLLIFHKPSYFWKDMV
As to the kind of experiment: Inhibition of human NTPDase1 assessed as amount of inorganic phosphate released using ATP as the substrate preincubated at 100 uM for 3 mins before substrate addition after 15 mins by malachite green reagent method. In a few lines: as §3

Assay [9] concerns the target T7, Ectonucleoside triphosphate diphosphohydrolase 2 (Homo sapiens) (UniProt Q9Y5L3).
T7 sequence (whole entry): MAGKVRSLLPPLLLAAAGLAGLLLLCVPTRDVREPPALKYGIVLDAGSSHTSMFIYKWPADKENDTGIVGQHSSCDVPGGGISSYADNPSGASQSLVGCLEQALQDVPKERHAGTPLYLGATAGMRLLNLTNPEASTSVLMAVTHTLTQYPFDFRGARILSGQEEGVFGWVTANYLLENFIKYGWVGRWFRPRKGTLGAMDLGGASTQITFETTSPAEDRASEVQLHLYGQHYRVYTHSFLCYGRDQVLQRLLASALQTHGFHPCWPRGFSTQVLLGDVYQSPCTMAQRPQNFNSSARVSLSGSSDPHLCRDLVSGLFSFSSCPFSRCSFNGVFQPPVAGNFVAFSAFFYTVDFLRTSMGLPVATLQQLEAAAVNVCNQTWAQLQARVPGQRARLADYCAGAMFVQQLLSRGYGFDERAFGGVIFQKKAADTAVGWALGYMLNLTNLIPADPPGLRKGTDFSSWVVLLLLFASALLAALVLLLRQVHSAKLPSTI
As to the kind of experiment: Inhibition of human NTPDase2 assessed as amount of inorganic phosphate released using ATP as the substrate preincubated at 100 uM for 3 mins before substrate addition after 15 mins by malachite green reagent method. In a few lines: as §3

Active and inactive are the calls of the source. The rule behind the calls is not given here.

For `B[P@](=O)(OC[C@H]1O[C@@H](n2cnc3c(N)ncnc32)[C@H](O)[C@@H]1O)OP(=O)(O)C(Cl)(Cl)P(=O)(O)O`, the inhibition (commonly the drop in the measured response relative to a control, in per cent) in [1] is 41%; in assay [3] it was 90%; in [5] it was 41%. The inhibition result in [2] is “Active”. Besides, in assay [4], the Ki came out at 28 µM.
Take `B[P@](=O)(OC[C@H]1O[C@@H](n2cnc3c(N)nc(SC)nc32)[C@H](O)[C@@H]1O)OP(=O)(O)C(F)(F)P(=O)(O)O`: the inhibition in assay [6] is 50%; in [7] it was 30%; in assay [1], 41%; in assay [3] it was 90%; in [5] it was 41%.
As for `B[P@](=O)(OC[C@H]1O[C@@H](n2cnc3c(N)nc(SC)nc32)[C@H](O)[C@@H]1O)OP(=O)(O)C(Cl)(Cl)P(=O)(O)O`, the results for the inhibition in [1], in assay [3] and in assay [5] were 41%, 90% and 41%, respectively.
Turning to `B[P@@](=O)(OC[C@H]1O[C@@H](n2cnc3c(N)nc(SC)nc32)[C@H](O)[C@@H]1O)OP(=O)(O)C(Cl)(Cl)P(=O)(O)O`, the inhibition in assay [6] was found to be 50%; in assay [8], 50%; in assay [1] it was 90%; in assay [3], 90%; in assay [5], 90%.
Turning to `B[P@@](=O)(OC[C@H]1O[C@@H](n2cnc3c(N)nc(SC)nc32)[C@H](O)[C@@H]1O)OP(=O)(O)CP(=O)(O)O`, the inhibition is less than 18% in [6]; less than 18% in assay [7]; less than 18% in assay [8]; 80% in [3]; less than 18% in assay [9].
Regarding `CSc1nc(N)c2ncn([C@@H]3O[C@H](COP(=O)(O)OP(=O)(O)CP(=O)(O)O)[C@@H](O)[C@H]3O)c2n1`, the inhibition in assay [6] is less than 18%; in assay [7], less than 18%; in assay [8], less than 18%; in assay [3], 66%; in assay [9], less than 18%.

For the origin of these results see ChEMBL document CHEMBL3085721, “Nonhydrolyzable ATP analogues as selective inhibitors of human NPP1: a combined computational/experimental study” (J Med Chem, 2013).
